Assay outcomes from PubChem.
MrgX1 antagonist: human MrgX1 receptor antagonism, primary screen; 310,000 compounds, 1.3% hits; MRGX1-HEK293 calcium flux, Fluo-4, BAM8-22 antagonism; stronger effect = lower value; Q96LB2; B-score at 10 µM;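 active means calcium-response B-score plate-corrected more than 3 library SD below zero, starting fluorescence within 5 deviations, no agonist response on first addition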;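 further: peak minus trough fluorescence over baseline after final BAM8-22 challenge near maximal dose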
Target sequence (Q96LB2 whole entry, looked up): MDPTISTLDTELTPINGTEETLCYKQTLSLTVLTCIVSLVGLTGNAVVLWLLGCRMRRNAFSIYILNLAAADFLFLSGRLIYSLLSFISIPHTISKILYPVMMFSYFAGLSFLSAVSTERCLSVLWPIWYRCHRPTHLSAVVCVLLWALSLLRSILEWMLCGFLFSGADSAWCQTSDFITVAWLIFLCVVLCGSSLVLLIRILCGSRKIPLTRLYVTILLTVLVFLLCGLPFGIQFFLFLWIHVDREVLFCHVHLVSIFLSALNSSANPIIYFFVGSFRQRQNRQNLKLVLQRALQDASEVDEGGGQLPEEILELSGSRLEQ
MrgX1 ag: agonists of human MrgX1 receptor; Q96LB2; MrgX1-HEK293 cells, Fluo-4 calcium fluorescence, agonist mode; stronger effect = higher value; B-score at 10 µM; 310,000 compounds, 0.44% hits;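 active means calcium response B-score plate-corrected fluorescence ratio at least 3 library SD, with starting fluorescence B-score inside 5 SD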
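Test system: HEK293 cells stably expressing human MrgX1 receptor; amount: 15,000 cells per well; doses: compound delivered in addition one of three; times: overnight plating before 1 h dye loading; detection: Fluo-4 NW calcium-flux fluorescence, kinetic read; read-out basis: B-scored fluorescence response ratio; controls: positive and negative controls per plate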
RGS4 pot: RGS4 potentiation or activation; HEK293 M3R/inducible RGS4, carbachol calcium flux Fluo4; stronger effect = lower value; B-score at 10 µM; 310,000 compounds, 0.92% hits;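 active means B-score of the integrated calcium signal more than 4 SD below the library mean, with starting fluorescence not abnormally high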;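 further: negative B-score means reduced calcium response which marks RGS4 activation or potentiation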
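test system = HEK293 cells with stable M3R and inducible RGS4 | schedule = recording 10 s baseline at 1 Hz, 100 s post-agonist | technique = Fluo4-AM (2 µM) calcium-flux fluorescence, kinetic read | measure = Agonist-evoked peak-minus-minimum fluorescence over baseline, integrated ratio, B score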
MrgX1 PAM: human MrgX1 positive allosteric modulation, primary screen; 310,000 compounds, 0.63% hits; Q96LB2; B-score at 10 µM; MrgX1-HEK293, Fluo-4 calcium flux, FDSS; stronger effect = higher value; AID 588675;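 active means plate-corrected calcium response at least 3 library SD above typical, normal starting fluorescence, not activating the receptor alone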;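 further: compound read alongside a low EC10 to EC30 dose of BAM8-22 agonist; peak minus trough fluorescence over baseline measured at the second addition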
RGS4 inh: inhibitors of human RGS4; P49798; HEK293 M3R/RGS4 inducible, Fluo-4 calcium flux; stronger effect = higher value; triggered by carbachol at its EC20; B-score at 10 µM; 310,000 compounds, 0.45% hits; AID 463165;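 active means B-score, a plate-corrected calcium signal, over three deviations above library mean, with baseline fluorescence within five deviations of library mean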;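 further: RGS4 expression induced by doxycycline in cells with stable M3 receptor; B-score is computed from the integrated fluorescence ratio over baseline after carbachol; higher B-score means a larger calcium signal and so more RGS4 inhibition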
Target sequence (P49798 whole entry, looked up): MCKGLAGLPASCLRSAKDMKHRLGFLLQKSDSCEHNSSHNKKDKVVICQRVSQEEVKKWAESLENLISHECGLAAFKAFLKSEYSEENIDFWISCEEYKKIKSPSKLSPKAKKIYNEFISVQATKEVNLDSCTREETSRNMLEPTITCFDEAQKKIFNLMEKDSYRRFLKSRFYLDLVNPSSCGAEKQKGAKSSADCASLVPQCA
MrgX1 ag confirm: human MrgX1 agonism, re-confirmation screen; MrgX1-HEK293, Fluo-4 calcium fluorescence, FDSS; activation, % at 10 µM; shares compounds with MrgX1 ag; 600 compounds, 78% hits;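 active means calcium signal rise, corrected for plate position, at least 3 library SD high, with starting brightness within 5 such deviations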
HEK293 Ca flux: activity in parental HEK293 cells lacking MrgX1; shares compounds with MrgX1 antagonist; Fluo-4 calcium fluorescence, FDSS; fluorescence ratio F(max-min)/F0 at 10 µM; 4,000 compounds, 2% hits; AID 624111;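 active means duplicate-averaged calcium fluorescence ratio at least three times the standard deviation of buffer wells, a nonspecific response in parental cells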
HEK293 Ca counter: activity in parental HEK293 cells without MrgX1; 4,000 compounds, 0.4% hits; shares compounds with MrgX1 antagonist; parental HEK293 calcium flux, Fluo-4 fluorescence ratio; stronger effect = higher value; fluorescence ratio F(max-min)/F0 at 10 µM;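 active means calcium fluorescence ratio, averaged over duplicates, at least 3 SD of the buffer-well ratio, meaning a nonspecific response in receptor-free cells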;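 further: untransfected parental HEK293 lacking MrgX1 used as counterscreen for MrgX1 allosteric activators; fluorescence change taken during the second addition on a kinetic imager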
HEK293 Ca cntr2: counter-screen for MrgX1 activators: effect in parental HEK293 cells. AID 624115. Fluo-4 calcium fluorescence (FDSS); stronger effect = higher value. fluorescence ratio F(max-min)/F0 at 10 µM. 4,000 compounds, 8.7% hits. shares compounds with MrgX1 antagonist;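 active means calcium fluorescence ratio at least three times the spread of buffer wells, meaning a non-specific response in parental cells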
The depositor's hits bear a star; i = inactive; . = no result given. Only some compounds are listed: those with a hit (about 3.5% of all), similar ones and a draw of the others.

SMILES	MrgX1 antagonist	MrgX1 ag	RGS4 pot	MrgX1 PAM	RGS4 inh	MrgX1 ag confirm	HEK293 Ca flux	HEK293 Ca counter	HEK293 Ca cntr2
CCN(CC)S(=O)(=O)c1ccc(OCC(=O)NC(=O)c2ccccc2OC)c([N+](=O)[O-])c1	i	i	i	i	i	.	.	.	.
Cc1cc2[nH]c(=O)c(=O)[nH]c2cc1S(=O)(=O)Nc1cccc(Cl)c1	i	i	i	i	i	.	.	.	.
CCCn1c(=O)c(C(=O)NNC(=O)c2ccccc2Cl)c(O)c2ccccc21	i	97*	i	i	i	308%*	i	i	64*
CCn1c(C)nc2cc(C(=O)NNC(=O)Nc3ccc(Cl)cc3)ccc21	i	i	i	i	i	.	.	.	.
CC1CCC(NC(=O)CCS(=O)(=O)c2ccc3c(c2)CC(C)N3C(=O)C2CC2)CC1 (stereo not drawn)	i	i	i	i	i	.	.	.	.
NC(=Nc1ccc(Cl)cc1)c1ccccc1	i	90*	i	i	i	280%*	i	i	55*
CC(C)(C)C(=O)/C=c1\s/c(=C\c2ccc(-c3ccc([N+](=O)[O-])cc3)o2)c(=O)n1CC(=O)NC(N)=O	i	82*	i	i	i	464%*	0.017*	i	89*
Cc1nn(CC(C)C)c(Cl)c1C(=O)N(c1ccc(Cl)cc1F)S(C)(=O)=O	i	i	i	i	i	.	.	.	.
Fc1ccc(-c2cc(C(F)(F)C(F)F)[nH]n2)cc1	i	41*	i	i	i	212%*	i	i	48*
COc1ccccc1NS(=O)(=O)c1cc(C(=O)NCCC(C)C)ccc1F	i	35*	i	i	i	313%*	i	i	101*
N#Cc1ccccc1NC(=O)COC(=O)c1ccc(F)cc1F	i	i	i	i	i	.	.	.	.
Cc1cccc(NC(=O)CNCC(=O)Nc2cccc(C)c2C)c1C	i	i	i	i	i	.	.	.	.
Cc1ccc(N2C=Nc3ccc(C)c4nc(C)cc2c34)cc1	i	28*	i	i	i	98%*	i	i	i
O=C(O)c1cccnc1SCC(=O)N1CCCc2ccccc21	i	36*	i	i	i	i	i	i	i
COc1ccc(N2CC(C(=O)N[C@@H](CC(C)C)C(=O)NC3CCCCC3)CC2=O)cc1 (stereo partly drawn)	i	i	i	i	i	.	.	.	.
CC(C)NC[C@H](O)c1ccc(O)c(O)c1	i	32*	.	i	.	124%*	i	i	i
N#Cc1ccc(-c2ccccc2)nc1SCCN1CCOCC1	i	28*	i	i	i	171%*	i	i	i
c1ccc2c(c1)CNc1ccccc1C2	i	30*	i	i	i	224%*	i	i	i
CCOC(=O)c1ccc2c(c1)NCc1cccc(OC)c1O2	i	28*	i	i	i	i	i	i	i
O=C(CSc1nnc(-c2ccccc2Cl)o1)N1CCCC1	i	i	i	i	i	.	.	.	.
NC(=O)[C@@H]1CCCNc2c(F)cc([N+](=O)[O-])cc2C(=O)N[C@@H](CCC(=O)O)C(=O)N[C@@H](CO)C(=O)N1	i	i	i	i	i	.	.	.	.
COc1ccc(-n2c(O)c(/C=N/NS(=O)(=O)c3cc(C)ccc3C)c3ccccc3c2=O)cc1OC	i	130*	-7.7*	i	i	322%*	0.32*	i	132*
Cc1ccc(-n2c(=O)[nH]c3c(oc4ccccc43)c2=O)cc1	i	78*	i	i	i	396%*	i	i	118*
O=C1NC(Nc2ccccn2)(C(F)(F)F)C(=O)N1c1ccc(F)cc1 (stereo not drawn)	i	32*	i	i	i	207%*	i	i	54*
Cc1cc(C)cc(Nc2c(F)c(F)c(F)c(F)c2C(=O)O)c1	i	i	i	i	i	.	.	.	.
SMILES	MrgX1 antagonist	MrgX1 ag	RGS4 pot	MrgX1 PAM	RGS4 inh	MrgX1 ag confirm	HEK293 Ca flux	HEK293 Ca counter	HEK293 Ca cntr2
CC1(C)CC(=O)c2c(-c3cccnc3)n[nH]c2C1	i	29*	i	i	i	i	i	i	i
Cc1cc(C)n(-c2nc(C)nc(NCc3ccccc3)n2)n1	i	34*	i	i	i	130%*	i	i	i
CCc1noc(C)c1C(=O)Nc1cc(Cl)ccc1N1CCCC1	i	i	i	i	i	.	.	.	.
Cc1cc2oc(=O)cc(CN3CCCc4ccccc43)c2cc1C	i	67*	i	i	i	179%*	i	i	i
Cc1sc2ncnc(N(C)C3CCCCC3)c2c1C	i	38*	i	i	i	i	i	i	i
CCOC(=O)c1ccc2c(c1)N(CC#N)C(=O)C(C)(C)O2	i	50*	i	i	i	109%*	i	i	46*
COCCN(C(=O)c1ccc(OC2CCN(S(=O)(=O)N(C)C)CC2)cc1)C(C)C	i	i	i	i	i	.	.	.	.
Cn1cc(C=C2C(=O)OC3(CCCCC3)OC2=O)c2ccccc21	i	i	i	i	i	.	.	.	.
COc1ccc(CCNC(=O)c2cc3c(C)nccc3[nH]c2=O)cc1OC	i	i	i	i	i	.	.	.	.
Cc1ccc(-c2nc3c(Cl)cc(Cl)cc3c(=O)n2O)cc1	i	105*	i	i	i	482%*	i	i	104*
COc1ccc(OCCn2c(N)nc3ccccc32)cc1	i	30*	i	i	i	153%*	i	i	i
Cc1ccc(S(=O)(=O)NC2c3cccc4cccc(c34)C2Sc2n[nH]c(N)n2)cc1 (stereo not drawn)	i	i	i	i	i	.	.	.	.
CC(C)CC(=O)NC(=S)NNC(=O)c1ccc([N+](=O)[O-])cc1	i	81*	i	i	i	280%*	i	i	72*
NS(=O)(=O)c1ccc(CCNS(=O)(=O)c2ccc(Cl)nc2)cc1	i	i	i	i	i	.	.	.	.
CC(C)=C1C(=O)NN(c2ccc(F)c(Cl)c2)C1=O	i	i	i	i	i	.	.	.	.
